ChEMBL document CHEMBL5543129, “Peptide Inhibitor Targeting the Extraterminal Domain in BRD4 Potently Suppresses Breast Cancer Both In Vitro and In Vivo” (J Med Chem, 2024)
Calls of active or inactive are those of the source. The rule behind the calls is not given here. Square brackets hold non-standard residues; d marks the D form. Peptide text beside a SMILES is read from it. Hyp = O=C(O)[C@@H]1C[C@@H](O)CN1; Ahx = NCCCCCC(=O)O

Assays:
[1] = biological target: T1, von Hippel-Lindau disease tumor suppressor/Bromodomain-containing protein 4 (Homo sapiens) (UniProt O60885+P40337); experiment: PROTAC activity at VHL/BDR4 ET domain in human MCF7 cells assessed as degradation by measuring fold change in remaining BRD4 level at 2.5 uM incubated for 24 hrs by immunoblotting analysis (reference value: […]); type: cell-based
[2] = biological target: T2, von Hippel-Lindau disease tumor suppressor/Bifunctional arginine demethylase and lysyl-hydroxylase JMJD6 (Homo sapiens) (UniProt P40337+Q6NYC1); experiment: Protac activity at VHL/JMJD6 in human MCF7 cells assessed as degradation by measuring fold change in remaining JMJD6 level at 5 uM incubated for 24 hrs by immunoblotting analysis (reference value: […]); type: cell-based
[3] = biological target: T2, von Hippel-Lindau disease tumor suppressor/Bifunctional arginine demethylase and lysyl-hydroxylase JMJD6 (Homo sapiens); experiment: Protac activity at VHL/JMJD6 in human MCF7 cells assessed as degradation by measuring fold change in remaining JMJD6 level at 10 uM incubated for 24 hrs by immunoblotting analysis (reference value: […]); type: cell-based
[4] = biological target: T2, von Hippel-Lindau disease tumor suppressor/Bifunctional arginine demethylase and lysyl-hydroxylase JMJD6 (Homo sapiens); experiment: Protac activity at VHL/JMJD6 in human MCF7 cells assessed as degradation by measuring fold change in remaining JMJD6 level at 10 uM incubated for 6 hrs by immunoblotting analysis (reference value: […]); type: cell-based
[5] = biological target: T2, von Hippel-Lindau disease tumor suppressor/Bifunctional arginine demethylase and lysyl-hydroxylase JMJD6 (Homo sapiens); experiment: Protac activity at VHL/JMJD6 in human MCF7 cells assessed as degradation by measuring fold change in remaining JMJD6 level at 10 uM incubated for 12 hrs by immunoblotting analysis (reference value: […]); type: cell-based
[6] = biological target: T2, von Hippel-Lindau disease tumor suppressor/Bifunctional arginine demethylase and lysyl-hydroxylase JMJD6 (Homo sapiens); experiment: Protac activity at VHL/JMJD6 in human MCF7 cells assessed as degradation by measuring fold change in remaining JMJD6 level at 10 uM incubated for 24 hrs in presence of MG132 by immunoblotting analysis (reference value: […]); type: cell-based
[7] = biological target: T1, von Hippel-Lindau disease tumor suppressor/Bromodomain-containing protein 4 (Homo sapiens); experiment: PROTAC activity at VHL/His-tagged BDR4 ET domain (1 to 470 residues) (unknown origin) transfected in MCF7 cells assessed as degradation by measuring fold change in remaining BRD4 level at 20 uM incubated for 24 hrs by immunoblotting analysis (reference value: […]); type: cell-based
[8] = biological target: T1, von Hippel-Lindau disease tumor suppressor/Bromodomain-containing protein 4 (Homo sapiens); experiment: PROTAC activity at VHL/His-tagged BDR4 ET domain (1 to 470 residues) (unknown origin) transfected in MCF7 cells assessed as degradation by measuring fold change in remaining BRD4 level at 10 uM incubated for 12 hrs by immunoblotting analysis (reference value: […]); type: cell-based
[9] = biological target: T1, von Hippel-Lindau disease tumor suppressor/Bromodomain-containing protein 4 (Homo sapiens); experiment: PROTAC activity at VHL/His-tagged BDR4 […] (unknown origin) transfected in MCF7 cells assessed as degradation by measuring fold change in remaining BRD4 level at 20 uM incubated for 24 hrs by immunoblotting analysis (reference value: […]); type: cell-based
BT-549 [10] = experiment: Inhibition of colony formation in human BT-549 cells at 10 uM incubated for 2 weeks by crystal violet staining based assay; type: functional, cell-based
Procedure, shortened: (§1)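 Cells are seeded at 1 × 10^3/well and treated with peptide (10 μM) for 2 weeks, alone or with JQ1 5 μM, iJMJD6 10 μM, ICI 2.5 μM, or tamoxifen 3 μM (tamoxifen-resistant lines). Colonies are stained with crystal violet, dissolved in 10% acetic acid, and read at 590 nm. Three biological repeats.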

[11] = Downregulation of BRD4 protein expression in human MDA-MB-231 cells assessed as fold change in remaining BRD4 level at 10 uM incubated for 24 hrs by immunoblotting analysis (reference value: 1); type: functional
Procedure, shortened: (§2)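 Cells treated with peptide (10 μM) for 24 h. Lysates in Tris/NaCl/EDTA/1% Triton X-100, run on 10% SDS-PAGE and immunoblotted with ECL detection. β-actin as loading control. Three repeats, quantified against untreated cells.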

[12] = Downregulation of […] protein expression in human MDA-MB-231 cells assessed as fold change in […] at 10 uM incubated for 24 hrs by immunoblotting analysis (reference value: 1); type: functional; procedure, shortened: as §2
MCF7 [13] = experiment: Antiproliferative activity against human MCF7 cells at 10 uM incubated for 1 week in presence of 5 uM JQ1 by CellTiter 96 Aqueous One Solution based assay; type: functional, cell-based; conditions: time 1.0 weeks
Procedure, shortened: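 Cells seeded at 2 × 10^3/well and treated with peptide (10 μM) alone or combined with JQ1 (5 μM), iJMJD6 (10 μM) or ICI (2.5 μM), as the line states. Viability read by MTS reagent, 1 h at 37 °C, A490. Three biological repeats.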

MDA-MB-231 [14] = experiment: Inhibition of colony formation in human MDA-MB-231 cells at 10 uM incubated for 2 weeks in presence of JMJD6 inhibitor by crystal violet staining based assay; type: functional, cell-based; procedure, shortened: as §1
T47D [15] = experiment: Antiproliferative activity against human T47D cells at 10 uM incubated for 1 week in presence of JMJD6 inhibitor by CellTiter 96 Aqueous One Solution based assay; type: functional, cell-based; conditions: time 1.0 weeks
MCF7 [16] = experiment: Inhibition of cell migration in human MCF7 cells at 10 uM incubated for 24 hrs in presence of fulvestrant by inverted microscopic analysis; type: functional, cell-based
Procedure, shortened: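 Cells are seeded at 5 × 10^5/well and scratched at 80–90% confluence. They are kept in serum-free medium with peptide (10 μM); partner agents are JQ1 5 μM, iJMJD6 10 μM, or ICI 2.5 μM. Wound area is imaged by inverted microscope at 0 and 12 or 24 h. Wound closure % = (A0−A1)/A0 × 100. Three biological repeats.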

[17] = Downregulation of BRD4 protein expression in BALB/c mouse tumor xenografted with human MDA-MB-231 cells assessed as fold change in remaining BRD4 level at 25 mg/kg, ip administered every 2 days by immunoblotting analysis; type: functional
Procedure, shortened: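 Tumours taken from xenograft mice dosed with peptide at 25 mg/kg ip every 2 days. […] Three repeats.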

MDA-MB-231 [18] = experiment: Cytotoxicity against human MDA-MB-231 cells incubated for 1 week by CellTiter 96 Aqueous One Solution based assay; type: functional, cell-based; conditions: MDA-MB-231, 168 h
Procedure, shortened: (§3)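 Cells grown in RPMI-1640 (T47D, BT549) or DMEM (MDA-MB-231) with 10% FBS, 37 °C, 5% CO2. Seeded 2 × 10^3/well, exposed to a gradient concentration of peptide for 1 week. MTS-type reagent added 20 μL per 100 μL medium, 1 h at 37 °C, absorbance read at 490 nm. EC50 derived from the concentration–response curve.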

BT-549 [19] = experiment: Cytotoxicity against human BT-549 cells incubated for 1 week by CellTiter 96 Aqueous One Solution based assay; type: functional, cell-based; conditions: BT-549, 168 h; procedure, shortened: as §3
T47D [20] = experiment: Cytotoxicity against human T47D cells incubated for 1 week by CellTiter 96 Aqueous One Solution based assay; type: functional, cell-based; conditions: 168 h; procedure, shortened: as §3
MCF7 [21] = experiment: Inhibition of His-tagged BRD4 ET domain to Flag-tagged JMJD6 (unknown origin) protein-protein interaction in human MCF7 cells assessed as fold decrease in His-tagged BRD4 ET level at 10 uM incubated for 12 hrs by immunoblotting assay (reference value: […]); type: cell-based

T1 sequence (P40337 whole entry, looked up, other chains not shown, the tested form may be a part): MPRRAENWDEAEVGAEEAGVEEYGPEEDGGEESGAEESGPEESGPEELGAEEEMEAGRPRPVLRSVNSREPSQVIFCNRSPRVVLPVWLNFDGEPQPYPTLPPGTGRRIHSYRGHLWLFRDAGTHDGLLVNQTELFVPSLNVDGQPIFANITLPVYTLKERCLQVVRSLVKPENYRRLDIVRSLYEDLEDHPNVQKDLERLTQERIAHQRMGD

With `CC[C@H](C)[C@H](NC(=O)[C@H](Cc1ccc(O)cc1)NC(=O)[C@@H]1C[C@@H](O)CN1C(=O)[C@H](C)NC(=O)[C@@H](NC(=O)CCCCCNC(=O)[C@H](CCC(=O)O)NC(=O)CNC(=O)[C@H](CS)NC(=O)[C@H](CCCCN)NC(=O)[C@H](Cc1ccccc1)NC(=O)[C@H](CCCCN)NC(=O)[C@H](CCC(N)=O)NC(=O)[C@H](CC(N)=O)NC(=O)[C@H](CCCNC(=N)N)NC(=O)[C@H](CCCNC(=N)N)NC(=O)[C@H](CCCNC(=N)N)NC(=O)[C@H](CCCNC(=N)N)NC(=O)[C@H](CCC(N)=O)NC(=O)[C@H](CCCNC(=N)N)NC(=O)[C@H](CCCNC(=N)N)NC(=O)[C@H](CCCCN)NC(=O)[C@H](CCCCN)NC(=O)[C@H](CCCNC(=N)N)NC(=O)CNC(=O)[C@@H](N)Cc1ccc(O)cc1)[C@@H](C)CC)C(=O)O` (H-YGRKKRRQRRRRNQKFKCGE[Ahx]IA[Hyp]YI-OH) the fold change (FC) [1] was 0.92, the fold change (FC) [2] was 0.77 and the fold change (FC) [3] was 0.59. For the same molecule, the fold change (FC) [4] was 0.89, the fold change (FC) [5] was 0.85 and the fold change (FC) [6] was 0.88. For the same molecule, the fold change (FC) [7] was 1.06, the fold change (FC) [8] was 1.11 and the fold change (FC) [9] was 1.4. The inhibition (BT-549 [10]) was “Active”, the “fold change (FC)” value [11] was 0.55 and the “fold change (FC)” value [12] was 0.68. For the same molecule, the Activity (MCF7 [13]) was “Active”, the inhibition (MDA-MB-231 [14]) was “Active” and the Activity (T47D [15]) was “Active”. For the same molecule, the inhibition (MCF7 [16]) was “Active” and the “fold change (FC)” value [17] was 0.15.

H-YGRKKRRQRRRRNQKFKCGE-OH gave an EC50 (MDA-MB-231 [18]) of 4.68 µM, an EC50 (BT-549 [19]) of 32.3 µM and an EC50 (T47D [20]) of 13.3 µM. The fold change (FC) (MCF7 [21]) was 0.49, the inhibition (BT-549 [10]) was “Active” and the “fold change (FC)” value [11] was 1.06. The “fold change (FC)” value [12] was 0.72, the Activity (MCF7 [13]) was “Active” and the inhibition (MDA-MB-231 [14]) was “Active”. For the same molecule, the Activity (T47D [15]) was “Active”, the inhibition (MCF7 [16]) was “Active” and the “fold change (FC)” value [17] was 0.63.
